Source: ChEMBL document CHEMBL4406821, “Novel dual inhibitors targeting CDK4 and VEGFR2 synergistically suppressed cancer progression and angiogenesis” (Eur J Med Chem, 2019)
Active and inactive are the calls of the source. The rule behind the calls is not given here.

Experiments:
MDA-MB-231 [1] = assay: Antiproliferative activity against human MDA-MB-231 cells at 20 to 40 nM assessed as reduction in cell viability incubated for 48 hrs by EdU staining based laser scanning confocal microscopy; format: functional
Summary of the method: (§1)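 Cells, 5×10^4, were seeded in 24-well plates and treated for 48 h. They were then labeled using an EdU Apollo 488 imaging kit with Hoechst 33342 nuclear stain and imaged by laser scanning confocal microscopy. Percent EdU-positive cells = EdU-positive/Hoechst-stained × 100%.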

T47D [2] = assay: Induction of cell cycle arrest in human T47D cells assessed as accumulation in G2/M phase at 20 to 40 nM incubated for 36 hrs by propidium iodide staining based flow cytometry; format: functional
Summary of the method: (§2)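 Cells were treated with graded concentrations for 36 h, then fixed overnight in 70% ice-cold ethanol at 4°C and resuspended in PBS. Staining used 50 µg/ml PI plus 5 µg/ml RNase at 37°C for 30 min. DNA content was analysed by FACS to give G0/G1, S and G2/M fractions.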

HeLa = assay: Induction of apoptosis in human HeLa cells assessed as increase in early apoptotic cells at 20 to 40 nM incubated for 48 hrs by annexin V FITC and propidium iodide staining based flow cytometry; format: functional, cell-based
Summary of the method: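 Cells were treated for 48 h, stained with FITC Annexin V and PI, and analyzed by flow cytometry to count early and late apoptotic cells.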

[3] = Toxicity in NOD/SCID BALB/c mouse xenografted with human SiHa cells assessed as reduction in body weight at 20 to 40 mg/kg, po administered for 21 days; format: organism-based; details: in vivo, 504 h
[4] = Toxicity in NOD/SCID BALB/c mouse xenografted with human SiHa cells assessed as toxic effects in brain at 40 mg/kg, po administered for 48 hrs by hematoxylin and eosin staining method; format: organism-based; details: in vivo
[5] = MRT (0 to t) in Sprague-Dawley rat at 10 mg/kg at 10 mg/kg, po by HPLC-MS analysis; format: ADME, organism-based; details: in vivo
[6] = molecular target: Vascular endothelial growth factor receptor 2 (Homo sapiens, UniProt P35968); assay: Inhibition of recombinant human VEGFR2 (790 to end residues) using myelin ba as substrate incubated for 40 mins by [gamma-33P]-ATP based radiometric assay
CDK4/Cyclin D3 = CDK4/Cyclin D3 (Homo sapiens, UniProt P11802); assay: Inhibition of recombinant full length human CDK4/Cyclin D3 using Rb-fragmen as substrate incubated for 40 mins by [gamma-33P]-ATP based radiometric assay; format: protein-complex assay
[7] = molecular target: Casein kinase 2 (Homo sapiens) (UniProt P67870+P68400+P19784+Q8NEV1); assay: Inhibition of recombinant full length human CK2 expressed in insect Sf21 cells at 1 uM using CK2 substrate peptide as substrate incubated for 40 mins in presence of [gamma-33P]-ATP by scintillation counting method relative to control
Summary of the method: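 Kinase panel profiling at 1 μM performed by Eurofins KinaseProfiler; percent inhibition reported as mean of two independent experiments.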

[8] = molecular target: Ephrin type-A receptor 1 (Homo sapiens) (UniProt P21709); assay: Inhibition of recombinant human EPhA1 (568 to end residues) at 1 uM using KKKSPGEYVNIEFG as substrate incubated for 40 mins in presence of [gamma-33P]-ATP by scintillation counting method relative to control
[9] = molecular target: Serine/threonine-protein kinase STK11 (Homo sapiens) (UniProt Q15831); assay: Inhibition of recombinant human full length LKB1 at 1 uM using LSNLYHQGKFLQTFCGSPLYRRR as substrate incubated for 40 mins in presence of [gamma-33P]-ATP by scintillation counting method relative to control
[10] = molecular target: Leucine-rich repeat serine/threonine-protein kinase 2 (Homo sapiens) (UniProt Q5S007); assay: Inhibition of recombinant human LRRK2 (970 to end residues) at 1 uM using RLGRDKYKTLRQIRQ as substrate incubated for 40 mins in presence of [gamma-33P]-ATP by scintillation counting method relative to control
[11] = test system: Hepatocyte growth factor receptor (Homo sapiens), P08581 [D1246N]; assay: Inhibition of recombinant human Met D1246N mutant (974 to end residues) at 1 uM using KKKGQEEEYVFIE as substrate incubated for 40 mins in presence of [gamma-33P]-ATP by scintillation counting method relative to control
[12] = molecular target: Tyrosine-protein kinase Srms (Homo sapiens) (UniProt Q9H3Y6); assay: Inhibition of recombinant human SRMS at 1 uM incubated for 40 mins in presence of [gamma-33P]-ATP by scintillation counting method relative to control
[13] = molecular target: TGF-beta receptor type-1 (Homo sapiens) (UniProt P36897); assay: Inhibition of recombinant human TGFBR1 (200 to end residues) at 1 uM using casein as substrate incubated for 40 mins in presence of [gamma-33P]-ATP by scintillation counting method relative to control
[14] = molecular target: Serine/threonine-protein kinase WNK2 (Homo sapiens) (UniProt Q9Y3S1); assay: Inhibition of recombinant human WNK2 (166 to 489 residues) at 1 uM using myelin basic protein as substrate incubated for 40 mins in presence of [gamma-33P]-ATP by scintillation counting method relative to control
[15] = molecular target: Fibroblast growth factor receptor 3 (Homo sapiens) (UniProt P22607); assay: Inhibition of recombinant human FGFR3 (447 to 761 residues) at 1 uM using poly(Glu, Tyr) 4:1 as substrate incubated for 40 mins in presence of [gamma-33P]-ATP by scintillation counting method relative to control
Summary of the method: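 Tested at a single 1 uM in an outsourced commercial kinase-profiling panel, read as percent inhibition. Each value is the mean of two independent experiments.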

[16] = molecular target: PI3-kinase p110-delta/p85-alpha (Homo sapiens) (UniProt P27986+O00329); assay: Inhibition of recombinant human full length PI3K p110delta/p85alpha at 1 uM using phosphatidylinositol-4, 5-bisphosphate as substrate incubated for 40 mins in presence of [gamma-33P]-ATP by scintillation counting method relative to control; format: protein-complex assay
HUVEC = assay: Antiproliferative activity against HUVEC cells assessed as reduction in cell viability measured upto 72 hrs by CCK8 assay; format: functional, cell-based; details: Homo sapiens
Summary of the method: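 HUVECs, 3×10³ cells/well, kept in 1640 medium with 10% FBS at 37°C and 5% CO₂. Cells were treated at 20 or 40 nM or vehicle, and viability was read by CCK-8 (absorbance 450 nm) at 0, 12, 24, 36, 48, 60 and 72 h. Five replicates per sample.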

[17] = Toxicity in NOD/SCID BALB/c mouse xenografted with human SiHa cells assessed as effect on blood parameter by measuring neutrophils content at 40 mg/kg, po administered once two days for 4 times by hematology analyzer; format: organism-based; details: in vivo
[18] = Toxicity in BALB/c mouse assessed as effect on blood parameter by measuring basophils content at 40 mg/kg, po administered once two days for 4 times by hematology analyzer; details: in vivo
MDA-MB-231 [19] = assay: Induction of cell cycle arrest in human MDA-MB-231 cells assessed as accumulation in G2/M phase at 40 nM incubated for 36 hrs by propidium iodide staining based flow cytometry; format: functional; summary of the method: as §2
T47D [20] = assay: Antiproliferative activity against human T47D cells assessed as reduction in cell viability at 40 nM incubated for 48 hrs by EdU staining based laser scanning confocal microscopy; format: functional; summary of the method: as §1

Sequence of TGF-beta receptor type-1 (Homo sapiens) (P36897 whole entry, the tested form may be a part): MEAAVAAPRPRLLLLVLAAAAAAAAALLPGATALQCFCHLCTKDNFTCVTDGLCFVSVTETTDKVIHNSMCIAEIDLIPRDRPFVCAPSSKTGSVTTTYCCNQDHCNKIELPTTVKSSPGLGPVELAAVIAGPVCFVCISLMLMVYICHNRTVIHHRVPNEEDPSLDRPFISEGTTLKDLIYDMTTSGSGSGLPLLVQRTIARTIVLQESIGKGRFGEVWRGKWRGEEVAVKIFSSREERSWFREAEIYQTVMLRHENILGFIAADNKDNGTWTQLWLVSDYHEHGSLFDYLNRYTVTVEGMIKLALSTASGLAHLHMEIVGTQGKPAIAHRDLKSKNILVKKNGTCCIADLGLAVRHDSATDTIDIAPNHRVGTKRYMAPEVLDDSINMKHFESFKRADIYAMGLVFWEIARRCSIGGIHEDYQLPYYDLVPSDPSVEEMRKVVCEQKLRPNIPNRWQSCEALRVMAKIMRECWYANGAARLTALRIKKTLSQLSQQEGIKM
Sequence of Leucine-rich repeat serine/threonine-protein kinase 2 (Homo sapiens) (Q5S007 whole entry): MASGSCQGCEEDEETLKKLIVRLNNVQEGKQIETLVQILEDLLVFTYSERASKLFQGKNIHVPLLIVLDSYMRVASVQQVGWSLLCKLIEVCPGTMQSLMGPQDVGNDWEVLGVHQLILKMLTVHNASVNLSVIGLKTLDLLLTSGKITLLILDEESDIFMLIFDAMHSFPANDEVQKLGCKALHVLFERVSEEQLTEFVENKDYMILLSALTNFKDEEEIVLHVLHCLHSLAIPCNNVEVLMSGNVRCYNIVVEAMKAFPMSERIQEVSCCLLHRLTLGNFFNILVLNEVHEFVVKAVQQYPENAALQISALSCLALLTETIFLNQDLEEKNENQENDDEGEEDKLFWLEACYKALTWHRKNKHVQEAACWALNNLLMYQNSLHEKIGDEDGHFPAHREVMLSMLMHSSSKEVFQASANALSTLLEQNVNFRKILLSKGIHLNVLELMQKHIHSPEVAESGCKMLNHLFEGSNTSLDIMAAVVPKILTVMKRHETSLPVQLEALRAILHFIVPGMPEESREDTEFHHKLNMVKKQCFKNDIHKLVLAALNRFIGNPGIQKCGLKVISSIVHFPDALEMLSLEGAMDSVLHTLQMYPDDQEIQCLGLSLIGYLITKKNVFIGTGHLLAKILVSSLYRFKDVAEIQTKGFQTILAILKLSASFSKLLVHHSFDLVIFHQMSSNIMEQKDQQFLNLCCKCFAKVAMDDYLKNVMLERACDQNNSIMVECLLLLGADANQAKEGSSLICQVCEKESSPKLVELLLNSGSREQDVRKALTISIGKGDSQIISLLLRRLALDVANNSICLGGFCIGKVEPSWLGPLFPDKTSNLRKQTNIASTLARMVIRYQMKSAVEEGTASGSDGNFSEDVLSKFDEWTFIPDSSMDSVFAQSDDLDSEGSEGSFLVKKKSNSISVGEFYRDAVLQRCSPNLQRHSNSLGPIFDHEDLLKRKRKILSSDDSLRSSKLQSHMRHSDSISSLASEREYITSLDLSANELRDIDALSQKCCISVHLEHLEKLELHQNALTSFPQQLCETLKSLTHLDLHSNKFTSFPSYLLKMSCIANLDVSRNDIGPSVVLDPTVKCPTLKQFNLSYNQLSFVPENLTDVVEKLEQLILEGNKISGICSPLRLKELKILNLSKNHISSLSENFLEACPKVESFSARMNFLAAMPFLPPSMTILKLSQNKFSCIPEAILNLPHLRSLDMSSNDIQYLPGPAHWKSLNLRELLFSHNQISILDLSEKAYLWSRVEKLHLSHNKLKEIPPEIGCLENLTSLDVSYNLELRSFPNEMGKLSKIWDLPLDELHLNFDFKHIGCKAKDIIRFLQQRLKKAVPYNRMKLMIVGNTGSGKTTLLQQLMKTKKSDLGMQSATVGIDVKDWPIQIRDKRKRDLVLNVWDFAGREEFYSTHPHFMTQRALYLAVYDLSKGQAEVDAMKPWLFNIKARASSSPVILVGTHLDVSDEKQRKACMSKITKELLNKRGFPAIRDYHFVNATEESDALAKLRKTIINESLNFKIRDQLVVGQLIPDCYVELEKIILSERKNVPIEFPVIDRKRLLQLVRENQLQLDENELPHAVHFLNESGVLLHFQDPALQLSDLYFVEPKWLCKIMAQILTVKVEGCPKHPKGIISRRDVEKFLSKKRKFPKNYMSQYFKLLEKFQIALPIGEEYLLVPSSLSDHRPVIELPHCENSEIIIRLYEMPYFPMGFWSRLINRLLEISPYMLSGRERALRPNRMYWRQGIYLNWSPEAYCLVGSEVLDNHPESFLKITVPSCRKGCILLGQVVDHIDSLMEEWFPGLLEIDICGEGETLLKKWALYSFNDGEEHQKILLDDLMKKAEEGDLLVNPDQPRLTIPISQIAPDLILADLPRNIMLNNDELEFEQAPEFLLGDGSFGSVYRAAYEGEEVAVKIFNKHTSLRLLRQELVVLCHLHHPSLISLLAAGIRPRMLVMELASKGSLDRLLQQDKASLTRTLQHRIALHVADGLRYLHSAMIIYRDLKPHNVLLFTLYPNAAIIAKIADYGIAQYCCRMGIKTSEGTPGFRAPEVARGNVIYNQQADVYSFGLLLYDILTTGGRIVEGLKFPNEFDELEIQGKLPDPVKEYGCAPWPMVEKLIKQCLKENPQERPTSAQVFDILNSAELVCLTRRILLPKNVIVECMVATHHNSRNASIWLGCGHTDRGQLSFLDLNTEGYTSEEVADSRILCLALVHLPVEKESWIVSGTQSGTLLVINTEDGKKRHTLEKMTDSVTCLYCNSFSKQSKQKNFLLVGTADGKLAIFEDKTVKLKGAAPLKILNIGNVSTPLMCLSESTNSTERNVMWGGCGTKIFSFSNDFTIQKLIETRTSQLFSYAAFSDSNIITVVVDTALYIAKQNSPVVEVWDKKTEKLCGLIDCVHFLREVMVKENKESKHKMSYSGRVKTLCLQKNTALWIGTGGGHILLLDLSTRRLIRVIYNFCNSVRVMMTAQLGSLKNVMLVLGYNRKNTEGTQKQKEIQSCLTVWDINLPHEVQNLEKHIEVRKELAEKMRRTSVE
Sequence of Hepatocyte growth factor receptor (Homo sapiens), P08581 [D1246N] (P08581 with tags, fused parts or gaps D1246N): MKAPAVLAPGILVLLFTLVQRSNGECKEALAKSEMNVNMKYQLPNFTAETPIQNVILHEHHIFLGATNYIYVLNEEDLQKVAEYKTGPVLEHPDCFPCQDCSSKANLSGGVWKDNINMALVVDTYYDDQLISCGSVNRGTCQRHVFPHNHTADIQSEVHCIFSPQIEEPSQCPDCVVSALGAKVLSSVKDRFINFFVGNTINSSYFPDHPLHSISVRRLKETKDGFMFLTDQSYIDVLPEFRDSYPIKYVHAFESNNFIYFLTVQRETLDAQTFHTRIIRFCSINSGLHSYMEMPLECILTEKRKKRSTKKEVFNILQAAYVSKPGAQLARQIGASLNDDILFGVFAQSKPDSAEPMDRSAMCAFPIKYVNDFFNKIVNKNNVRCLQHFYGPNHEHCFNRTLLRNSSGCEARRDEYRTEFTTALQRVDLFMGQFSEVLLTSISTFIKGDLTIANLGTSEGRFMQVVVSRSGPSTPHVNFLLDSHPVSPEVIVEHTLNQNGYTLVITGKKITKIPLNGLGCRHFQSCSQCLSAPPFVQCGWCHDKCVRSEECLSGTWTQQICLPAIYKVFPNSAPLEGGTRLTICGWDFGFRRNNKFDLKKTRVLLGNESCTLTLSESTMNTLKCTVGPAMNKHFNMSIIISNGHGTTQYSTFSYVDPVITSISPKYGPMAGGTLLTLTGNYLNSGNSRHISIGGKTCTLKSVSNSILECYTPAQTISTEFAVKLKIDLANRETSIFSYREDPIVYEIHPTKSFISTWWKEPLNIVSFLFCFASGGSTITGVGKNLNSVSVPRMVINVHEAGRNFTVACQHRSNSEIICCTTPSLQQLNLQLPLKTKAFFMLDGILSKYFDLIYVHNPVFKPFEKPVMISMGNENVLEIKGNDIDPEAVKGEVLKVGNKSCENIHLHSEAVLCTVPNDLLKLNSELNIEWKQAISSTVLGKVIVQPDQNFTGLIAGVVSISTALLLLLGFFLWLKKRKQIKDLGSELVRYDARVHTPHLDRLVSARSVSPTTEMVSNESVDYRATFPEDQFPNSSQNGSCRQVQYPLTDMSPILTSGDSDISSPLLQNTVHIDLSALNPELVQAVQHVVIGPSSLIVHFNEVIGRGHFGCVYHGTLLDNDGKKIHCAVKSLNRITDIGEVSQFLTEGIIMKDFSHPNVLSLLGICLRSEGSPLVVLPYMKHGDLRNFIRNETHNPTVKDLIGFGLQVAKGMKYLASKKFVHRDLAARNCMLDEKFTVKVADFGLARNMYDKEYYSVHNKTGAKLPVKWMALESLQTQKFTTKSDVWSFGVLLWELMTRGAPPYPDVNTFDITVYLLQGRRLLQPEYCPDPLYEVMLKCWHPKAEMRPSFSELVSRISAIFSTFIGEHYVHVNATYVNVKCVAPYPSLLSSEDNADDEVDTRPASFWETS
Sequence of CDK4/Cyclin D3 (P11802 whole entry): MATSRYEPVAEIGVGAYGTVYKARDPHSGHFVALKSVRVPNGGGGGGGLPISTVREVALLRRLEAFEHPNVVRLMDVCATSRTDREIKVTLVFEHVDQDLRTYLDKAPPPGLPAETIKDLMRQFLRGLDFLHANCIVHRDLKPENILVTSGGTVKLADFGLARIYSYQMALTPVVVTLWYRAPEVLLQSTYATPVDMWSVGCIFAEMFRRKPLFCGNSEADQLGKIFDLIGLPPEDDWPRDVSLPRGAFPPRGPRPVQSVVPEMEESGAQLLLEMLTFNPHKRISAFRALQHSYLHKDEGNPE
Sequence of CDK4/Cyclin D3 (P30281 whole entry, further chain): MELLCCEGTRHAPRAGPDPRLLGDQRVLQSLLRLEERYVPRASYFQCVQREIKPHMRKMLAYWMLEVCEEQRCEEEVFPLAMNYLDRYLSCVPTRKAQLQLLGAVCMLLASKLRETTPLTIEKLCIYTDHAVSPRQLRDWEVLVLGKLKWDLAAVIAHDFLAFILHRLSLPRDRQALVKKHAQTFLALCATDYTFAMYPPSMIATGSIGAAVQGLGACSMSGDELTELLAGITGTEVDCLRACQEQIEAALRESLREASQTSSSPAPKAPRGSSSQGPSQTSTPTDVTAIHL

Cc1ccc(NC(=O)C2(C(=O)Nc3ccc(Nc4ncc(F)c(-c5cc(F)c6nc(C)n(C(C)C)c6c5)n4)cc3)CC2)cc1
inhibition (MDA-MB-231 [1]): Active
Activity (T47D [2]): Active
Activity (HeLa): Active
Activity [3]: Toxic
Activity [4]: Non-Toxic
MRT last [5]: 4 h
IC50 [6]: 46 nM
IC50 (CDK4/Cyclin D3): 46 nM
inhibition [7]: 56%
inhibition [8]: 73%
inhibition [9]: 12%
inhibition [10]: 83%
inhibition [11]: 51%
inhibition [12]: 4%
inhibition [13]: 6%
inhibition [14]: 47%
inhibition [15]: 0%
inhibition [16]: 12%
inhibition (HUVEC): Dose-dependent effect
Activity [17]: Non-Toxic
Activity [18]: Non-Toxic

COc1cc2nccc(Oc3ccc(NC(=O)C4(C(=O)Nc5ccc(F)cc5)CC4)cc3)c2cc1OC [CABOZANTINIB]
Activity (MDA-MB-231 [19]): Active
inhibition (T47D [20]): Active
